Consider ten compounds from ChEMBL document CHEMBL3580580, “Nodulisporiviridins A-H, Bioactive Viridins from Nodulisporium sp” (J Nat Prod, 2015).

The target of assay [1] is T1, Amyloid-beta precursor protein (Homo sapiens, UniProt P05067). In words: Inhibition of amyloid beta (1 to 42) (unknown origin) aggregation incubated at 37 degC for 16 hrs by thioflavin T fluorescence assay. The method in brief: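 Aβ42 at 40 μM (in DMSO/PBS pH 6.6), mixed 2:1:1 with sample and 80 μM ThT stock, shaken 15 min, then held at 37 °C for 16 h. Read by ThT fluorescence. IC50 measured only for samples with ≥60% inhibition: six concentrations, three independent experiments, mean % inhibition fitted to a four-parameter variable-slope log(inhibitor)–response curve.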
T1 sequence (P05067 whole entry): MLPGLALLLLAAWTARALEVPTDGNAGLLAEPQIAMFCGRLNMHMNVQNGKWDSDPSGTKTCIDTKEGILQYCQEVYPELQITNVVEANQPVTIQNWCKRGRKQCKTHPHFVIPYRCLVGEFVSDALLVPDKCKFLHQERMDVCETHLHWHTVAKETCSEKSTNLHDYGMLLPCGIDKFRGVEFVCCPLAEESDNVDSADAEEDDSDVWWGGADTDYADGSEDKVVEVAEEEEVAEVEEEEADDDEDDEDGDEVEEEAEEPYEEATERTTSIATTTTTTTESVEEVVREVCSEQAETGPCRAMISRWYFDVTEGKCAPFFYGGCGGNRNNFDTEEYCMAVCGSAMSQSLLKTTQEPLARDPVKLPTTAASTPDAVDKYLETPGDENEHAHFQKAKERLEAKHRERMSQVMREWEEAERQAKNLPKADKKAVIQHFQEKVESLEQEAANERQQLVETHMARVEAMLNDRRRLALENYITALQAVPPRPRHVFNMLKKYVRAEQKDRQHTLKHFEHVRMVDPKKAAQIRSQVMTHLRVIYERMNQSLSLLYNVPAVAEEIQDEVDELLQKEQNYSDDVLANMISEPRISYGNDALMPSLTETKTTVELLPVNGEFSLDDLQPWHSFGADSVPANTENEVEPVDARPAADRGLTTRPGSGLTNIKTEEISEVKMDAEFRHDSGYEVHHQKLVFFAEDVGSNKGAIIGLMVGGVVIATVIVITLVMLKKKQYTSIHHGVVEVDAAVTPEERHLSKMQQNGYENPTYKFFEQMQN

The next assay has as its system Drosophila. In words: Enhancement of short-term memory in Drosophila w1118 (isoCJ1) P35*H29.3 model of human Abeta42 transgenic Alzheimer's disease model assessed as increase in performance index at 100 uM fed to flies for 7 days by Pavlovian olfactory learning method. The format is functional, organism-based. In a few lines:
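Male flies: elav-GAL4c155 (P35) × UAS-Aβ42 (H29.3) F1, with 2U*H29.3 as normal controls. Newly hatched flies kept about 120 per vial and reared at 28 °C, 42% RH. Fed 100 μM (from 10 mM stock) in 50 μL daily for 4 h, days 2–8. Controls got matching DMSO. Pavlovian olfactory learning done in the dark at 24 °C, 70% RH. Read-out is performance index; two vials per PI.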

Assay [2] deals with T1, Amyloid-beta precursor protein. In words: Inhibition of amyloid beta (1 to 42) (unknown origin) aggregation at 100 uM incubated at 37 degC for 16 hrs by thioflavin T fluorescence assay. The method in brief:
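Aβ42 prepared at 40 μM in DMSO plus PBS (0.01 M, pH 6.6), mixed 2:1:1 with sample and 80 μM ThT stock. Shaken 15 min, incubated at 37 °C for 16 h, then ThT fluorescence read. Inhibition = (F0−Fi)/F0×100 against no-sample wells. Three independent experiments.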

Calls of active or inactive are those of the source. The rule behind the calls is not given here.

Turning to `C[C@]12CCC(=O)c3coc(c31)C(=O)C1=C2[C@@H](O)C[C@]2(C)C(=O)CC[C@@H]12`, 1.2 µM corresponded to half-maximal inhibition in assay [1] (IC50). Also, the result in the assay with Drosophila was Active. In assay [2], this compound returned an inhibition of 98.8%.

In assay [1], `C[C@@]1(O)c2ccc3c(c2C(=O)c2occ([C@@H](O)CCO)c21)CCC3=O` returned a half-inhibitory concentration (IC50) of 71.9 µM. In addition, the outcome in the assay on Drosophila was Active. This compound had an inhibition in assay [2] of 80.5%.

Compound `C[C@]1(O)c2ccc3c(c2C(=O)c2occ(CCCO)c21)CCC3=O` displayed an IC50 in assay [1] of 28 µM. The result in the assay on Drosophila was Active. This compound also showed an inhibition in assay [2] of 89.5%.

Regarding `C[C@]12CC[C@H](O)c3coc(c31)C(=O)C1=C2[C@@H](O)C[C@]2(C)C(=O)CC[C@@H]12`, the result in the assay with Drosophila was Active. The compound further registered an inhibition in assay [2] of 54.6%.

In assay [1], `C[C@]1(O)c2ccc3c(c2C(=O)c2occ([C@@H](O)CCO)c21)CCC3=O` gave a half-maximal inhibitory concentration (IC50) of 95.9 µM. Also, the result in the assay with Drosophila was Active. This compound came in with an inhibition in assay [2] of 63.5%.

`C[C@@]12c3ccc4c(c3C(=O)c3occ(c31)C(=O)C[C@H]2O)CCC4=O` [DEMETHOXYVIRIDIN] displayed a concentration for half-maximal inhibition (IC50) in assay [1] of 13.4 µM.

For the compound `C[C@@]12c3ccc4c(c3C(=O)c3occ(c31)[C@@H](O)C[C@@H]2O)CCC4=O`, the 50% inhibitory concentration (IC50) in assay [1] was 10.1 µM. Also, the outcome with Drosophila was Active. Moreover, the inhibition in assay [2] came to 99%.

With `O=C(O[C@@H]1Cc2c(O)cc(O)cc2O[C@@H]1c1cc(O)c(O)c(O)c1)c1cc(O)c(O)c(O)c1` [EPIGALOCATECHIN GALLATE], it took 0.5 µM to reach half-maximal inhibition in assay [1] (IC50). Also, the inhibition in assay [2] was found to be 95.1%.

For the compound `C[C@@]12C(=O)CC[C@H]1C1=C(C[C@H]2O)[C@@]2(C)CC[C@H](O)c3coc(c32)C1=O`, the half-maximal inhibitory concentration (IC50) in assay [1] is 43.5 µM. Also, the outcome in the assay with Drosophila was Active. In assay [2], the inhibition is 70.4%.

The compound `C[C@]1(O)c2ccc3c(c2C(=O)c2occ(CCO)c21)CCC3=O` came in with an IC50 in assay [1] of 34.3 µM. Besides, the result in the assay with Drosophila was Active. In addition, the inhibition in assay [2] was found to be 62.8%.
